{"source": "ChEMBL document CHEMBL4680257", "about": "“Discovery of novel NF-кB inhibitor based on scaffold hopping: 1,4,5,6,7,8-hexahydropyrido[4,3-d]pyrimidine” (Eur J Med Chem, 2020)", "key": {"SMMC-7721 [1]": {"test_system": "SMMC-7721", "experiment": "Induction of apoptosis in human SMMC-7721 cells assessed as early apoptotic cells at 1 uM incubated for 24 hrs by annexin V-FITC and PI staining based flow cytometry analysis (reference value: 0.3 %)", "assay_type": "functional", "procedure,_shortened": "(§1)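 Cells seeded at 2×10^5 per well and treated 24 h with 1.0, 2.0 or 4.0 µM, or DMSO. Harvested, washed twice in cold PBS, resuspended at 1×10^5 cells/mL in buffer. Stained with Annexin V-FITC plus propidium iodide for 15 min at room temperature in the dark, then analysed by flow cytometry.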"}, "RAW264.7 [2]": {"test_system": "RAW264.7", "experiment": "Inhibition of NF-kappaB in mouse RAW264.7 cells assessed as reduction in LPS-induced p65 nuclear translocation at 4 uM pretreated with LPS for 15 mins followed by compound addition and measured after 2 hrs by DAPI staining based fluorescence microscopy", "conditions": "time 135.0 min"}, "HepG2 [3]": {"test_system": "HepG2", "experiment": "Induction of apoptosis in human HepG2 cells assessed as necrotic cells at 1 uM incubated for 24 hrs by annexin V-FITC and PI staining based flow cytometry analysis (reference value: 0.8 %)", "assay_type": "functional", "procedure,_shortened": "as §1"}, "SMMC-7721 [4]": {"test_system": "SMMC-7721", "experiment": "Induction of apoptosis in human SMMC-7721 cells assessed as late apoptotic cells at 1 uM incubated for 24 hrs by annexin V-FITC and PI staining based flow cytometry analysis (reference value: 5.4 %)", "assay_type": "functional", "procedure,_shortened": "as §1"}, "SMMC-7721 [5]": {"test_system": "SMMC-7721", "experiment": "Cytotoxicity against human SMMC-7721 cells assessed as reduction in cell viability incubated for 24 hrs by MTT assay", "assay_type": "functional, cell-based", "conditions": "SMMC-7721, 24 h", "procedure,_shortened": "(§2)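 Cells kept at 37 °C in 5% CO₂. HepG2 grown in DMEM with 10% serum; HHL-5, LO2 and SMMC-7721 in 1640 medium with 10% serum. Seeded, grown 24 h, then exposed 24 h to 10, 5, 2.5, 1.25, 0.625 and 0.3125 µg/mL. MTT (5 mg/mL) added for 4 h at 37 °C; formazan dissolved in DMSO, OD read at 570 nm. IC50 averaged from three replicates.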"}, "HepG2 [6]": {"test_system": "HepG2", "experiment": "Inhibition of NF-kappaB in human HepG2 cells assessed as reduction in TNFalpha-induced p65 nuclear translocation at 4 uM pretreated with TNFalpha for 15 mins followed by compound addition and measured after 2 hrs by DAPI staining based fluorescence microscopy", "conditions": "time 135.0 min"}, "RAW264.7 [7]": {"test_system": "RAW264.7", "experiment": "Inhibition of NF-kappaB in mouse RAW264.7 cells assessed as reduction in LPS-induced p38 phosphorylation at 1 to 4 uM incubated for 1 hr followed by LPS stimulation and measured after 30 mins by Western blot analysis", "assay_type": "cell-based", "conditions": "dose 1-4 µM", "procedure,_shortened": "(§3)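 RAW264.7 incubated 1 h with compound (1.0, 2.0, 4.0 µM), then LPS 1.0 µg/mL for 30 min before extraction. Lysates blotted to nitrocellulose and probed overnight at 4 °C for total and phospho forms of p65, IκBα, Akt, ERK1/2, JNK and p38; secondary antibody 2 h at room temperature. ECL detection, normalized to GAPDH, mean ± SD of triplicate tests.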"}, "RAW264.7 [8]": {"test_system": "RAW264.7", "experiment": "Inhibition of NF-kappaB in mouse RAW264.7 cells assessed as reduction in LPS-induced ERK phosphorylation at 1 to 4 uM incubated for 1 hr followed by LPS stimulation and measured after 30 mins by Western blot analysis", "assay_type": "cell-based", "conditions": "dose 1-4 µM", "procedure,_shortened": "as §3"}, "HepG2 [9]": {"test_system": "HepG2", "experiment": "Induction of apoptosis in human HepG2 cells incubated for 24 hrs by annexin V-FITC and PI staining based flow cytometry analysis", "assay_type": "functional, cell-based", "conditions": "dose 1-4 µM", "procedure,_shortened": "as §1"}, "SMMC-7721 [10]": {"test_system": "SMMC-7721", "experiment": "Induction of apoptosis in human SMMC-7721 cells assessed as necrotic cells at 4 uM incubated for 24 hrs by annexin V-FITC and PI staining based flow cytometry analysis (reference value: 1 %)", "assay_type": "functional", "procedure,_shortened": "as §1"}, "HepG2 [11]": {"test_system": "HepG2", "experiment": "Cytotoxicity against human HepG2 cells assessed as reduction in cell viability incubated for 24 hrs by MTT assay", "assay_type": "functional, cell-based", "conditions": "HepG2, 24 h", "procedure,_shortened": "as §2"}, "HepG2 [12]": {"test_system": "HepG2", "experiment": "Induction of apoptosis in human HepG2 cells assessed as decrease in Bcl-2 expression incubated for 24 hrs by Western blot analysis", "assay_type": "functional, cell-based", "conditions": "dose 1-4 µM", "procedure,_shortened": "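HepG2 exposed to 1.0, 2.0 or 4.0 µM for 24 h. Lysates separated by electrophoresis and blotted onto nitrocellulose. Probed overnight at 4 °C with anti-Bcl-2, anti-BAX or anti-cleaved caspase-3, then 2 h at room temperature with anti-mouse/rabbit IgG. ECL detection, GAPDH as loading control; quantified from more than three separate experiments.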"}, "RAW264.7 [13]": {"test_system": "RAW264.7", "experiment": "Antiinflammatory activity against mouse RAW264.7 cells assessed as LPS-induced TNF-alpha at 5 uM pretreated for 2 hrs followed by LPS stimulation and measured after 22 hrs by ELISA (reference value: 0 %)", "assay_type": "functional", "conditions": "time 24 hrs"}, "HepG2 [14]": {"test_system": "HepG2", "experiment": "Induction of apoptosis in human HepG2 cells assessed as late apoptotic cells at 1 uM incubated for 24 hrs by annexin V-FITC and PI staining based flow cytometry analysis (reference value: 4.8 %)", "assay_type": "functional", "procedure,_shortened": "as §1"}, "RAW264.7 [15]": {"test_system": "RAW264.7", "experiment": "Cytotoxicity against mouse RAW264.7 cells assessed as reduction in cell viability at 5 uM incubated for 24 hrs by MTT assay", "assay_type": "cell-based", "conditions": "raw264.7, 24 h"}, "SMMC-7721 [16]": {"test_system": "SMMC-7721", "experiment": "Induction of apoptosis in human SMMC-7721 cells assessed as viable cells at 4 uM incubated for 24 hrs by annexin V-FITC and PI staining based flow cytometry analysis (reference value: 93.3 %)", "assay_type": "functional", "conditions": "read-out: Activity", "procedure,_shortened": "as §1"}}, "note": "The source made the active and inactive calls. The calls are words filed in the database; no cut-off is given here.", "data": [{"smiles": "Cl.NC1=NC(c2cccc(F)c2)C2=C(N1)/C(=C/c1cccc(F)c1)CN(S(=O)(=O)c1ccc(C(F)(F)F)cc1)C2", "note": "(stereo unspecified)", "values": [{"measurement": "Activity", "setting": "SMMC-7721 [1]", "result": 3.2, "unit": "%"}, {"measurement": "inhibition", "setting": "RAW264.7 [2]", "result": "Active"}, {"measurement": "Activity", "setting": "HepG2 [3]", "result": 0.8, "unit": "%"}, {"measurement": "Activity", "setting": "SMMC-7721 [4]", "result": 15.1, "unit": "%"}, {"measurement": "IC50", "setting": "SMMC-7721 [5]", "result": 2400, "unit": "nM"}, {"measurement": "inhibition", "setting": "HepG2 [6]", "result": "Active"}, {"measurement": "inhibition", "setting": "RAW264.7 [7]", "result": "Active"}, {"measurement": "inhibition", "setting": "RAW264.7 [8]", "result": "Active"}, {"measurement": "Activity", "setting": "HepG2 [9]", "result": "Dose-dependent effect"}, {"measurement": "Activity", "setting": "SMMC-7721 [10]", "result": 12.9, "unit": "%"}, {"measurement": "IC50", "setting": "HepG2 [11]", "result": 2100, "unit": "nM"}, {"measurement": "Activity", "setting": "HepG2 [12]", "result": "Dose-dependent effect"}, {"measurement": "inhibition at 5 µM", "setting": "RAW264.7 [13]", "result": 88.5, "unit": "%"}, {"measurement": "Activity", "setting": "HepG2 [14]", "result": 10.5, "unit": "%"}, {"measurement": "Activity", "setting": "RAW264.7 [15]", "result": "Non-Toxic"}, {"measurement": "viability at 4 µM", "setting": "SMMC-7721 [16]", "result": 66.5, "unit": "%"}]}]}
